The source made the active and inactive calls. No cut-off for these calls is given here.
Assays:
[1] = system: Macrophage; assay: Induction of IL-1beta production in human THP-1 derived macrophages assessed as accumulation of IL-1beta precursor in cell lysates at 20 uM measured up to 18 hrs by ELISA; assay type: functional, subcellular; conditions: time hrs <=18
How it was run: (§1)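 Differentiated THP-1 macrophages treated with compound at 20 μM (S-LPS, R-LPS 100 ng/mL; MPLA 1 μg/mL) for 3, 6 and 18 h. IL-1β measured by ELISA in both cell lysates and supernatants; n = 3, one-way ANOVA versus untreated.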

[2] = Toxicity in C57BL/6 […] assessed as effect on body weight at 10 ug measured daily for 7 days; conditions: mouse, in vivo, 168 h; dose 10 µg, time 7 day
How it was run: (§2)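 Six-week-old female C57BL/6 mice were injected subcutaneously in the flank with 10 μg adjuvant in 50 μL PBS. Mice were monitored and weighed daily for 7 days, with injection-site response and alertness noted. Group size is n = 3 per treatment in the methods and n = 4 in the figure legend.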

[3] = Toxicity in C57BL/6 […] assessed as state of alertness at 10 ug observed daily for 7 days; conditions: mouse, in vivo, 168 h; dose 10 µg, time 7 day; how it was run: as §2
[4] = system: Macrophage; assay: Activation of TRIF dependent pathway in human THP-1 derived macrophages assessed as increase in RSAD2 expression measured after 6 hrs; assay type: tissue-based
How it was run: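 RSAD2 mRNA in differentiated THP-1 macrophages after compound at 10 μM, measured by RT-qPCR (annealing 60 °C) with β-actin housekeeping gene. Expressed as ΔΔCt fold change versus untreated cells; n = 3, Wilcoxon test.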

[5] = system: Macrophage; assay: Induction of IL-1beta production in human THP-1 derived macrophages assessed as secretion of IL-1beta mature form in supernatant at 20 uM measured up to 18 hrs by ELISA; assay type: functional, tissue-based; conditions: time hrs <=18; how it was run: as §1
[6] = system: Macrophage; assay: Activation of TRIF dependent pathway in human THP-1 derived macrophages assessed as increase in IFNbeta mRNA expression measured 2 hrs post treatment by real-time PCR
[7] = system: HEK-Blue hTLR4; assay: Activation of AP-1 in LPS-stimulated HEK-Blue hTLR4 cells assessed as increase in release of SEAP reporter protein level incubated for 18 hrs by QUANTI-blue assay; assay type: cell-based; conditions: Homo sapiens, filed as activator
How it was run: (§3)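 HEK-Blue hTLR4 cells (HEK293 with CD14, TLR4, MD-2 and NF-κB/AP-1-driven SEAP) in DMEM/10% FBS, seeded overnight (37 °C, 5% CO2), washed, then exposed to compound 0.1–25 μM in fresh medium for 18 h. SEAP in supernatant read with QUANTI-Blue substrate (0.5–4 h, RT) at OD 630 nm. Normalized to 100 ng/mL S. minnesota smooth LPS; mean percentage of three independent experiments.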

[8] = target: T1, Toll-like receptor 4/MD-2 (Homo sapiens) (UniProt O00206+Q9Y6Y9); assay: Binding affinity to NTA sensor chip immobilized recombinant human TLR4/MD2 assessed as dissociation rate kinetics by surface plasmon resonance analysis; assay type: protein-complex assay; conditions: filed as agonist
How it was run: (§4)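 Recombinant human TLR4/MD2 complex (20 μg/mL in 10 mM sodium acetate pH 4.0) amine-coupled to NTA chip after NiCl2 and EDC/NHS activation, ethanolamine-blocked. Analytes sonicated 15 min and diluted in PBS-P+ with 5% DMSO, injected over the series 4.34–69.50 μM or 5.34–85.50 μM. Regeneration 50 mM NaOH. Kinetics fitted to 1:1 model after solvent correction.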

[9] = target: Toll-like receptor 4 (Homo sapiens) (UniProt O00206); assay: Activation of human TLR4 in IL-1beta stimulated HEK-Blue Null cells assessed as NF-kappaB activation at 0.1 to 25 uM incubated for 18 hrs by QUANTI- blue assay; assay type: tissue-based; conditions: dose 0.1-25 µM
How it was run: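 HEK-Blue Null cells, which carry the SEAP reporter but lack LPS receptors, were given compound (0.1–25 μM) for 18 h. SEAP was read by QUANTI-Blue at OD 630 nm and normalized to 100 ng/mL human IL-1β as positive control. Results are the mean percentage of three independent experiments.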

[10] = system: Mus musculus; assay: Immuno-adjuvant activity in C57BL/6 mouse assessed as increase in levels of anti-ova total IgG in sera at 10 ug administered subcutaneously on day 1 and as booster dose on day 22 in presence of ovalbumin and […] by ELISA; assay type: functional, organism-based; conditions: dose 10.0 µg
How it was run: (§5)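 Female C57BL/6 mice (n = 8) given 50 μL s.c. in the flank of 500 μg endotoxin-depleted OVA mixed with 10 μg adjuvant in PBS. Booster on opposite flank day 22; OVA-only control group. Tail-vein sera taken days 21 and 41, serially diluted 1:100–1:12 800 and assayed by ELISA on OVA-coated plates (4 μg/mL). Detection with HRP anti-mouse IgG, TMB, A450.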

[11] = target: Toll-like receptor 2 (Homo sapiens) (UniProt O60603); assay: Agonist activity human TLR2 in PAM2CSK4 stimulated HEK-Blue hTLR2 cells at 0.1 to 25 uM incubated for 18 hrs by QUANTI-blue assay; assay type: cell-based; conditions: dose 0.1-25 µM
How it was run: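 HEK-Blue hTLR2 cells exposed 18 h to compound (0.1–25 μM); SEAP in supernatant by QUANTI-Blue at OD 630 nm. Values normalized to PAM2CSK4 (10 ng/mL, 18 h) and expressed as mean percentage of three independent experiments.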

[12] = system: Mus musculus; assay: Immuno-adjuvant activity in C57BL/6 mouse assessed as increase in levels of anti-ova total IgG in sera at 10 ug administered subcutaneously in presence of ovalbumin and measured 21 days post immunization by ELISA; assay type: functional, organism-based; conditions: dose 10.0 µg, time 21.0 day; how it was run: as §5
[13] = target: Toll-like receptor 4 (Homo sapiens) (UniProt O00206); assay: Antagonist activity at human TLR4 in LPS-stimulated HEK-Blue hTLR4 cells assessed as inhibition of LPS-induced SEAP production at 0.1 to 25 uM incubated for 18 hrs by QUANTI-blue assay; conditions: dose 0.1-25 µM
[14] = target: Nuclear factor NF-kappa-B complex (Homo sapiens) (UniProt Q00653+P19838+Q04206); assay: Activation of NF-kappaB in LPS-stimulated HEK-Blue hTLR4 cells assessed as increase in release of SEAP reporter protein level incubated for 18 hrs by QUANTI-blue assay; assay type: cell-based; conditions: filed as activator; how it was run: as §3
[15] = target: T1, Toll-like receptor 4/MD-2 (Homo sapiens); assay: Binding affinity to NTA sensor chip immobilized recombinant human TLR4/MD2 assessed as maximum response by surface plasmon resonance analysis; assay type: protein-complex assay; conditions: filed as agonist; how it was run: as §4
[16] = target: T1, Toll-like receptor 4/MD-2 (Homo sapiens); assay: Binding affinity to NTA sensor chip immobilized recombinant human TLR4/MD2 assessed as association rate constant by surface plasmon resonance analysis; assay type: protein-complex assay; conditions: filed as agonist; how it was run: as §4
[17] = Toxicity in C57BL/6 […] assessed as local response at injection site at 10 ug observed daily for 7 days; conditions: mouse, in vivo, 168 h; dose 10 µg, time 7 day; how it was run: as §2
[18] = target: Myeloid differentiation primary response protein MyD88 (Homo sapiens) (UniProt Q99836); assay: Activation of MyD88 dependent pathway in human THP-1 derived macrophages assessed as increase in NF-kappaB p65 phosphorylation at 10 uM measured after 1 hr by immunoblotting analysis; assay type: tissue-based; conditions: Macrophage, filed as activator
How it was run: (§6)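 PMA-differentiated THP-1 macrophages treated with compound at 10 μM (S-LPS 100 ng/mL, MPLA 1 μg/mL as references) and harvested at set times. RIPA lysates with protease/phosphatase inhibitors separated by SDS-PAGE, transferred to PVDF and probed for phospho-p65 (Ser536) and phospho-p38 (Thr180/Tyr182) with β-actin as loading control. Detection by chemiluminescence, densitometry; representative of at least two experiments.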

[19] = system: Macrophage; assay: Activation of TRIF dependent pathway in human THP-1 derived macrophages assessed as increase in IRF3 phosphorylation at 10 uM measured up to 3 hrs by immunoblotting analysis; assay type: tissue-based; conditions: time hrs <=3
How it was run: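 Differentiated THP-1 macrophages exposed to compound at 10 μM, alongside S-LPS and R-LPS (100 ng/mL each) and MPLA (1 μg/mL), and collected over a time course. Lysates were immunoblotted for phospho-IRF3 (Ser386) with β-actin as loading control and detected by chemiluminescence.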

[20] = target: Myeloid differentiation primary response protein MyD88 (Homo sapiens) (UniProt Q99836); assay: Activation of MyD88 dependent pathway in human THP-1 derived macrophages assessed as increase in IL-1 beta secretion measured after 18 hrs by ELISA; conditions: Macrophage, filed as activator
How it was run: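 THP-1 cells differentiated with PMA 25 ng/mL for 72 h, then rested 24 h in fresh medium before stimulation with compound (range 0.1–1 to 10–25 μM) in RPMI/10% FBS for 18 h. S-LPS and MPLA used as references. TNFα, IL-1β, IL-6 in supernatants quantified by sandwich ELISA at 450 nm (570 nm correction).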

[21] = target: Myeloid differentiation primary response protein MyD88 (Homo sapiens) (UniProt Q99836); assay: Activation of MyD88 dependent pathway in human THP-1 derived macrophages assessed as increase in MAPK p38 phosphorylation at 10 uM measured after 1 hr by immunoblotting analysis; assay type: tissue-based; conditions: Macrophage, filed as activator; how it was run: as §6

Myeloid differentiation primary response protein MyD88 (Homo sapiens), sequence (Q99836 whole entry): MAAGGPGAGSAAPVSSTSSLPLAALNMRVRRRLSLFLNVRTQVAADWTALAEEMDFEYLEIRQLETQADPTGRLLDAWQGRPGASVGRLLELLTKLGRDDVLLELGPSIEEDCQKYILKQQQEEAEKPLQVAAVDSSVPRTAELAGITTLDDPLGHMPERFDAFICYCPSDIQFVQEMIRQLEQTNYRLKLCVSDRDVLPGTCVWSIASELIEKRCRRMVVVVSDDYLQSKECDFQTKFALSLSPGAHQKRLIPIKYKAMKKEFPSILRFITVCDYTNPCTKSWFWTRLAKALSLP
Toll-like receptor 4 (Homo sapiens), sequence (O00206 whole entry): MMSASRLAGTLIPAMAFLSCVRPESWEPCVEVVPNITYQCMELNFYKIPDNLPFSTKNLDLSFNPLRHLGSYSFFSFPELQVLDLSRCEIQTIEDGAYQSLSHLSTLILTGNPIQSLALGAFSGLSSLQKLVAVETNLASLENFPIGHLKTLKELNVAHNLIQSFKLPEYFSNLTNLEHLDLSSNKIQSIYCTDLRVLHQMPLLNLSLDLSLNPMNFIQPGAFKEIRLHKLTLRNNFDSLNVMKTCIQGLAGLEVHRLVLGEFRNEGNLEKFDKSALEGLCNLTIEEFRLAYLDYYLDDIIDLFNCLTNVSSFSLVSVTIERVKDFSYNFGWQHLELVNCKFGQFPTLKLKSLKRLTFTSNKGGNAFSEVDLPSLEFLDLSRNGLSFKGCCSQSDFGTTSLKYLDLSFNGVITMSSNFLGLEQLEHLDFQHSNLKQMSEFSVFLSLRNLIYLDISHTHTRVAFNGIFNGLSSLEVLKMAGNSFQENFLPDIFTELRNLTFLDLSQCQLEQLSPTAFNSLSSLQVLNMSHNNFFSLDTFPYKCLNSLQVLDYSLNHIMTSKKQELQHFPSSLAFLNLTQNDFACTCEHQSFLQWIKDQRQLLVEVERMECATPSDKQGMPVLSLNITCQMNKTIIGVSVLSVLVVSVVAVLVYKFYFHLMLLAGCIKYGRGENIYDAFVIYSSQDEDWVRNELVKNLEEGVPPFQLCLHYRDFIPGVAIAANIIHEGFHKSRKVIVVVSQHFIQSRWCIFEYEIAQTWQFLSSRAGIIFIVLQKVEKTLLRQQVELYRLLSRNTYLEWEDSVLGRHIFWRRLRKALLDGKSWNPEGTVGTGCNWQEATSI
Toll-like receptor 2 (Homo sapiens), sequence (O60603 whole entry): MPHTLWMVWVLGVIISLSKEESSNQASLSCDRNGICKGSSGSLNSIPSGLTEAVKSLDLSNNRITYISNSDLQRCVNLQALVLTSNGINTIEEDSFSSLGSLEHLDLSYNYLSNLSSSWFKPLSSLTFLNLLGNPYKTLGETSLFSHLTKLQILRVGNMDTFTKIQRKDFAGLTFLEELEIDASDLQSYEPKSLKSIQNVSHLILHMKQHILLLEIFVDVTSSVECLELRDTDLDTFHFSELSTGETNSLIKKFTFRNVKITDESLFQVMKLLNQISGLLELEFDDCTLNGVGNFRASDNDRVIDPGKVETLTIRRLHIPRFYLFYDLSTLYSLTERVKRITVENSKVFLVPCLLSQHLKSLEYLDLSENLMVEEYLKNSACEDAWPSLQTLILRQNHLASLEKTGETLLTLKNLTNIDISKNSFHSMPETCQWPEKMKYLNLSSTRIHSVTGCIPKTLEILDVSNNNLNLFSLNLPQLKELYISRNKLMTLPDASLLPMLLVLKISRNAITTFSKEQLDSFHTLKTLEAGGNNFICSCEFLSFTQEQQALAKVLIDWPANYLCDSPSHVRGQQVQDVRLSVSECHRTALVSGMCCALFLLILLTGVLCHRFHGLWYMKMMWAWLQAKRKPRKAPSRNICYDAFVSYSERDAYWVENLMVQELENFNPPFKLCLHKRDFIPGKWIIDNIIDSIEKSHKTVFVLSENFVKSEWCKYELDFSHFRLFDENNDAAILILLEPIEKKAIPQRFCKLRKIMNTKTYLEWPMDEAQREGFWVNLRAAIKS
Nuclear factor NF-kappa-B complex (Homo sapiens), sequence (P19838 whole entry, looked up): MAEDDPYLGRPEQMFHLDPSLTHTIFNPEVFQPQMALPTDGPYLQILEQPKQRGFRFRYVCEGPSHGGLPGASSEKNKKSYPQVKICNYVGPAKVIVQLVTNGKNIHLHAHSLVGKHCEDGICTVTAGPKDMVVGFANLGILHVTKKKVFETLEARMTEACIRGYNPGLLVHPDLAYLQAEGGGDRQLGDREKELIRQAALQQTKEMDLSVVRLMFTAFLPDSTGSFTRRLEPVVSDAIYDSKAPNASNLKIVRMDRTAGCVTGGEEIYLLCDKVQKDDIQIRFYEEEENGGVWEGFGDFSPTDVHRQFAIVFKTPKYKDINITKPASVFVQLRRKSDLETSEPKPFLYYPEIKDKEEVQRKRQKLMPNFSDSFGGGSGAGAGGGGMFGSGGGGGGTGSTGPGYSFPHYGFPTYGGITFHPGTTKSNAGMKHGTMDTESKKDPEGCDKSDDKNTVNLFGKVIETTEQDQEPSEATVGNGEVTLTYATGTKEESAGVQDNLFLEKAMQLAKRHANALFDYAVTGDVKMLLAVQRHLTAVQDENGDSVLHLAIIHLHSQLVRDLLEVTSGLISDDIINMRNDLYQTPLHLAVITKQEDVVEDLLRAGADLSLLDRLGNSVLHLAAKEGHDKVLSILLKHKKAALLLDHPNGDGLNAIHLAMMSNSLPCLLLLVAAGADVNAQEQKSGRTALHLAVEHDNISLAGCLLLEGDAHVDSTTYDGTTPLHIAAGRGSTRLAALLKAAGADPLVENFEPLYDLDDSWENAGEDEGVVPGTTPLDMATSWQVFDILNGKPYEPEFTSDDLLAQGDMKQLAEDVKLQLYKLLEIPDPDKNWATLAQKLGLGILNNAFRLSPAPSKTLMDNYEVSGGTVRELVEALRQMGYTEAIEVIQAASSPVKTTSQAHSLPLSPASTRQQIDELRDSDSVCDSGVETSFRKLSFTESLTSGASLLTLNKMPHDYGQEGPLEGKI
Nuclear factor NF-kappa-B complex (Homo sapiens), sequence (Q00653 whole entry, looked up): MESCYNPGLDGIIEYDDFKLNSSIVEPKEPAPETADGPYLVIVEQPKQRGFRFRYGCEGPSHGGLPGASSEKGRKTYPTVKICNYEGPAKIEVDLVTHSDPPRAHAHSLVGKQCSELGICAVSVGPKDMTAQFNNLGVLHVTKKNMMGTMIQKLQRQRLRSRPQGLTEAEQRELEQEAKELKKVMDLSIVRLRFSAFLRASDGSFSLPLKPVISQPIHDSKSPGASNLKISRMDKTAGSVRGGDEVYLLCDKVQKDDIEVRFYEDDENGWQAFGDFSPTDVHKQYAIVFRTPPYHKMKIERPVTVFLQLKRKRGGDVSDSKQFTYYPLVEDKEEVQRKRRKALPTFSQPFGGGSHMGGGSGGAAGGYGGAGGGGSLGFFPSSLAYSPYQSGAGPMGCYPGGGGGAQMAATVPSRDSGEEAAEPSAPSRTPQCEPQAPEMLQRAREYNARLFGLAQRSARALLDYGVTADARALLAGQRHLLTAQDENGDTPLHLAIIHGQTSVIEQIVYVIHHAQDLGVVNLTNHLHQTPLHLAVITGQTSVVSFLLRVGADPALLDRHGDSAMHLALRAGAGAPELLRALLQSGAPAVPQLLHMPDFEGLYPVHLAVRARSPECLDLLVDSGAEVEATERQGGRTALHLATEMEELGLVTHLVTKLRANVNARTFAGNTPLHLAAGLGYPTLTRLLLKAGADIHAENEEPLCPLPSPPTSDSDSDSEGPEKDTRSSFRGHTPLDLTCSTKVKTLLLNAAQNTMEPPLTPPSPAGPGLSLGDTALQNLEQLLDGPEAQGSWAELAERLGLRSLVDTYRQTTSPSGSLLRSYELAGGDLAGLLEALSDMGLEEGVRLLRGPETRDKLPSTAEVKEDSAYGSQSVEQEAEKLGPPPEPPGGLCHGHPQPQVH
Nuclear factor NF-kappa-B complex (Homo sapiens), sequence (Q04206 whole entry, looked up): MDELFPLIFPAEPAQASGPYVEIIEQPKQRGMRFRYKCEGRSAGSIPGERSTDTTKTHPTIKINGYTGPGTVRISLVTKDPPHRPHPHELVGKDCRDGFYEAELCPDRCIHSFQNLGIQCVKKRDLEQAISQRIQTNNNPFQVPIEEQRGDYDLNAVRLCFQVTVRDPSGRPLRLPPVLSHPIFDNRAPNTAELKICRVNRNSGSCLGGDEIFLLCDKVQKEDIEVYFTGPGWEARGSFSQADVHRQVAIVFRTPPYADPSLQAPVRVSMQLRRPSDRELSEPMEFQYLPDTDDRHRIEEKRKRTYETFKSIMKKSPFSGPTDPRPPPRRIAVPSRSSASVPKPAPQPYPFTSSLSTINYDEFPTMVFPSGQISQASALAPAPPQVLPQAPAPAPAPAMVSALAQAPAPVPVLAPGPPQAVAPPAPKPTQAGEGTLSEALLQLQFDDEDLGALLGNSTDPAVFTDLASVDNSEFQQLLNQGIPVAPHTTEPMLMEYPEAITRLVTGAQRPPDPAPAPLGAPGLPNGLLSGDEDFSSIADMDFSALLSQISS

Structure (SMILES): CCCCCCCCCCCCCC(=O)N[C@H]1[C@@H](OP(=O)([O-])[O-])O[C@H](CO)[C@@H](OC(=O)CCCCCCCCCCCCC)[C@@H]1OC(=O)CCCCCCCCCCCCC.[Na+].[Na+]
- Activity [1]: Active
- Activity [2]: Non-Toxic
- Activity [3]: Non-Toxic
- Activity [4]: inactive
- Activity [5]: inactive
- Activity [6]: inactive
- Activity [7]: Dose-Dependent Effect
- Kdiss [8]: 7.09 10^-4/s
- Activity [9]: inactive
- Activity [10]: Active
- Activity [11]: inactive
- Activity [12]: Active
- Activity [13]: inactive
- Activity [14]: Dose-Dependent Effect
- Rmax [15]: 8.15 RU
- Ka [16]: 3.84 10^3(1/Ms)
- Activity [17]: Non-Toxic
- Activity [18]: Active
- Activity [19]: inactive
- Activity [20]: Dose-Dependent Effect
- Activity [21]: Active

From ChEMBL document CHEMBL5030531, “Synthetic Glycolipids as Molecular Vaccine Adjuvants: Mechanism of Action in Human Cells and In Vivo Activity” (J Med Chem, 2021)
